Key:
[1] = target: T1, CDK6/cyclin D3 (Homo sapiens) (UniProt P30281+Q00534); test: Inhibition of recombinant full-length human CDK6/cyclinD3 at 1 uM using histone H1 as substrate measured after 40 mins in presence of [gamma33P]ATP by scintillation counting method relative to control; type: protein-complex assay
Method in brief: (§1)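 Percent inhibition of kinase activity at a single compound concentration, measured by the outsourced Eurofins KinaseProfiler panel. Values are the mean of two independent experiments.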

[2] = target: T1, CDK6/cyclin D3 (Homo sapiens); test: Inhibition of recombinant full-length human CDK6/cyclinD3 at 500 nM using histone H1 as substrate measured after 40 mins in presence of [gamma33P]ATP by scintillation counting method relative to control; type: protein-complex assay; method in brief: as §1
A549 [3] = test: Antiproliferative activity against human A549 cells assessed as inhibition of cell viability at 10 uM after 72 hrs by CCK-8 assay relative to control; type: functional; settings: A549, 72 h
Method in brief: (§2)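 Single-concentration viability screen using CCK-8. Cells were seeded at 3000/well and treated for 72 h. A450 read after 1-4 h with reagent. Percent inhibition calculated against untreated control and blank wells as (Ac−As)/(Ac−Ab)×100%.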

[4] = target: T2, CDK4/Cyclin D3 (Homo sapiens) (UniProt P11802+P30281); test: Inhibition of recombinant full-length human CDK4/cyclinD3 at 1 uM using Rb fragment as substrate measured after 40 mins in presence of [gamma33P]ATP by scintillation counting method relative to control; type: protein-complex assay; method in brief: as §1
A549 [5] = test: Antiproliferative activity against human A549 cells assessed as inhibition of cell viability at 1 uM after 72 hrs by CCK-8 assay relative to control; type: functional; settings: A549, 72 h; method in brief: as §2
[6] = target: T3, CDK9/cyclin T1 (Homo sapiens) (UniProt O60563+P50750); test: Inhibition of recombinant full-length human CDK9/cyclinT1 at 500 nM using KTFCGTPEYLAPEVRREPRILSEEEQEMFRDFDYIADWC peptide as substrate measured after 40 mins in presence of [gamma33P]ATP by scintillation counting method relative to control; type: protein-complex assay; method in brief: as §1
[7] = target: T3, CDK9/cyclin T1 (Homo sapiens); test: Inhibition of recombinant full-length human CDK9/cyclinT1 at 1 uM using KTFCGTPEYLAPEVRREPRILSEEEQEMFRDFDYIADWC peptide as substrate measured after 40 mins in presence of [gamma33P]ATP by scintillation counting method relative to control; type: protein-complex assay; method in brief: as §1
NCI-H1299 [8] = test: Antiproliferative activity against human H1299 cells assessed as inhibition of cell viability at 1 uM after 72 hrs by CCK-8 assay relative to control; type: functional; settings: NCI-H1299, 72 h; method in brief: as §2
NCI-H1299 [9] = test: Antiproliferative activity against human H1299 cells assessed as inhibition of cell viability at 10 uM after 72 hrs by CCK-8 assay relative to control; type: functional; settings: NCI-H1299, 72 h; method in brief: as §2
CDK9/cyclin T1 = CDK9/cyclin T1 (Homo sapiens, UniProt P50750); test: Inhibition of recombinant full-length human CDK9/cyclinT1 using KTFCGTPEYLAPEVRREPRILSEEEQEMFRDFDYIADWC peptide as substrate measured after 40 mins in presence of [gamma33P]ATP by scintillation counting method; type: protein-complex assay
Sequence of CDK9/cyclin T1 (O60563 whole entry): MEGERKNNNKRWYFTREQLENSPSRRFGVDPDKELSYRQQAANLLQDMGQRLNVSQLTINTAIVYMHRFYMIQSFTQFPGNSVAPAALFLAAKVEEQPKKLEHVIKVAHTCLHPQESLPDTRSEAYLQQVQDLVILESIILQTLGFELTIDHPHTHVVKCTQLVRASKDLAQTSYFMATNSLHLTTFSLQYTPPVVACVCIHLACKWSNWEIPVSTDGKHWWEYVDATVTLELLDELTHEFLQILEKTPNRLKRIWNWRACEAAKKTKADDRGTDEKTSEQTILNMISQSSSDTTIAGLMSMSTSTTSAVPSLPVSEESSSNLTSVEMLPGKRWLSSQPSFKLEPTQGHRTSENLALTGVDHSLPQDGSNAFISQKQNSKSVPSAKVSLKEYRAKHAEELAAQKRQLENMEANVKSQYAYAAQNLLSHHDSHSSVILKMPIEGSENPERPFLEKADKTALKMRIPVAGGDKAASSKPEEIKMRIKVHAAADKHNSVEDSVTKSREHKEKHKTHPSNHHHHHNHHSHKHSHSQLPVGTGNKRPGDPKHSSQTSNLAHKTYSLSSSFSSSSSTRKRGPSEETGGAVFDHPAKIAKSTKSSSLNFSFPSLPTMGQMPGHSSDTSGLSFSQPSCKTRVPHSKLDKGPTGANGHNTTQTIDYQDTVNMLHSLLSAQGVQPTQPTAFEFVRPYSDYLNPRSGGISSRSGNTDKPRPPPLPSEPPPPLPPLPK
Sequence of CDK9/cyclin T1 (P50750 whole entry): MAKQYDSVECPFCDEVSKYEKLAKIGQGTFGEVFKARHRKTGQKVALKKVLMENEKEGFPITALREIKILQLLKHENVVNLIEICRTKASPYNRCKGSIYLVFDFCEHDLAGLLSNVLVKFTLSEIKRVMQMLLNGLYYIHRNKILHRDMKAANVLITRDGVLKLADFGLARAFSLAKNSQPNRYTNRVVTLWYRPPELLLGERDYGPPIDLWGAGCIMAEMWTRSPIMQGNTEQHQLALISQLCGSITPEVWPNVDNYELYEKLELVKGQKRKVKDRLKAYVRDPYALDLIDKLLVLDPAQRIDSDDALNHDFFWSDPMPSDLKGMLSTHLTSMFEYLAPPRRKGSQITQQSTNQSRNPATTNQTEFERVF
Method in brief: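 IC50 against CDK9/cyclin T1, determined by the outsourced Eurofins KinaseProfiler service. Values are the mean of two independent experiments.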

[10] = target: T2, CDK4/Cyclin D3 (Homo sapiens); test: Inhibition of recombinant full-length human CDK4/cyclinD3 at 500 nM using Rb fragment as substrate measured after 40 mins in presence of [gamma33P]ATP by scintillation counting method relative to control; type: protein-complex assay; method in brief: as §1
[11] = target: T3, CDK9/cyclin T1 (Homo sapiens); test: Potency index, ratio of ribociclib IC50 to compound IC50 for inhibition of recombinant full-length human CDK9/cyclinT1; type: protein-complex assay

Row | Structure (SMILES) | inhibition [1] [%] | inhibition [2] [%] | inhibition at 10 µM (A549 [3]) [%] | inhibition [4] [%] | inhibition at 1 µM (A549 [5]) [%] | inhibition [6] [%] | inhibition [7] [%] | inhibition at 1 µM (NCI-H1299 [8]) [%] | inhibition at 10 µM (NCI-H1299 [9]) [%] | IC50 (CDK9/cyclin T1) [µM] | inhibition [10] [%] | Ratio IC50 [11]
1 | CN(C)C(=O)c1cc2cnc(Nc3ccc(C(=O)NCCCN=C=S)cc3O)nc2n1C1CCCC1 | 68 | 21 | 73 | 46 | 55.9 | 90 | 94 | 10.3 | 24.2 | 0.068 | – | –
2 | CN(C)C(=O)c1cc2cnc(Nc3ccc(C(=O)NCCCCCN=C=S)cc3F)nc2n1C1CCCC1 | 81 | 30 | 15.6 | 86 | -1.6 | 96 | 96 | 36.1 | 86.7 | 0.011 | 72 | –
3 | CN(C)C(=O)c1cc2cnc(Nc3ccc(C(=O)NCCCCN=C=S)cc3O)nc2n1C1CCCC1 | 61 | – | 41.7 | 55 | 30.3 | 89 | 91 | 10.7 | 51.8 | 0.042 | – | –
4 | CN(C)C(=O)c1cc2cnc(Nc3ccc(C(=O)NCCCCN=C=S)cc3F)nc2n1C1CCCC1 | 86 | 38 | 24.4 | 89 | -7 | 97 | 96 | 28.7 | 78.9 | 0.006 | 76 | –
5 | CN(C)C(=O)c1cc2cnc(Nc3ccc(S(=O)(=O)NCCCCCCN=C=S)cc3)nc2n1C1CCCC1 | 81 | 41 | 101 | 89 | 49.5 | 98 | 96 | 42.4 | 70.6 | 0.009 | 78 | > 20
6 | CN(C)C(=O)c1cc2cnc(Nc3ccc(C(=O)NCCCCCN=C=S)cc3O)nc2n1C1CCCC1 | 60 | – | 30.7 | 59 | 23.1 | 91 | 92 | 22.6 | 80.7 | 0.033 | – | –
7 | CN(C)C(=O)c1cc2cnc(Nc3ccc(C(=O)NCCCCCCN=C=S)cc3F)nc2n1C1CCCC1 | 78 | 34 | 22.9 | 89 | -11.8 | 95 | 94 | 29.1 | 77.6 | 0.034 | 68 | –
8 | CN(C)C(=O)c1cc2cnc(Nc3ccc(C(=O)NCCCN=C=S)cc3F)nc2n1C1CCCC1 | 82 | 41 | 60.2 | 86 | 16.7 | 98 | 97 | 9.27 | 78.5 | 0.01 | 75 | –
9 | CN(C)C(=O)c1cc2cnc(Nc3ccc(NC(=O)CCCCCCCN=C=S)cc3F)nc2n1C1CCCC1 | 49 | – | 94.1 | 72 | 8.65 | 96 | 95 | 7.5 | 14 | 0.025 | 62 | –
10 | CN(C)C(=O)c1cc2cnc(Nc3cccc(NC(=O)CCCCCCCN=C=S)c3)nc2n1C1CCCC1 | 74 | 23 | 96.7 | 80 | 44.6 | 98 | 96 | 50.6 | 86.9 | 0.015 | 59 | –
11 | CN(C)C(=O)c1cc2cnc(Nc3ccc(C(=O)NCCCCCCCN=C=S)cc3F)nc2n1C1CCCC1 | 52 | – | 12.7 | 67 | 0.05 | 90 | 92 | -9.23 | 35.8 | 0.05 | 60 | –
12 | CN(C)C(=O)c1cc2cnc(Nc3ccc(C(=O)NCCCN=C=S)cc3)nc2n1C1CCCC1 | 94 | 69 | 102 | 99 | 32.9 | 100 | 98 | 65.1 | 91.2 | – | 98 | –
13 | CN(C)C(=O)c1cc2cnc(Nc3ccc(C(=O)NCCCCCCN=C=S)cc3)nc2n1C1CCCC1 | 92 | 63 | 100 | 98 | 35.8 | 67 | 96 | 49.4 | 85 | – | 101 | –
14 | CN(C)C(=O)c1cc2cnc(Nc3ccc(NC(=O)CCCCCCN=C=S)cc3)nc2n1C1CCCC1 | 86 | 65 | 102 | 97 | 43.3 | 98 | 99 | 50.9 | 80.9 | – | 99 | –
15 | CN(C)C(=O)c1cc2cnc(Nc3ccc(N=C=S)cc3)nc2n1C1CCCC1 | 72 | 43 | 97.9 | 94 | 44.4 | 93 | 96 | 46.9 | 83.7 | – | 89 | –
